Measurements: ChEMBL document CHEMBL3085737, “Inducing secondary metabolite production by the endophytic fungus Fusarium tricinctum through coculture with Bacillus subtilis” (2013)

Columns and labels:
Type in all cases: functional
[1] = system: Enterococcus faecalis; test: Antibacterial activity against multidrug and vancomycin-resistant Enterococcus faecalis UW 2689 assessed as growth inhibition by broth microdilution method
Outline: (§1)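 MIC by broth microdilution following CLSI guidelines. Inoculum made by direct colony suspension, giving 5 × 10^5 CFU/mL after the last dilution step. Compounds dosed from 10 mg/mL DMSO stocks up to 64 μg/mL top concentration, where final DMSO was 0.64%. Growth read as OD600 in a microtiter plate reader.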

[2] = system: Pseudomonas aeruginosa; test: Antibacterial activity against multidrug-resistant Pseudomonas aeruginosa B 63230 assessed as growth inhibition by broth microdilution method; outline: as §1
[3] = system: Streptococcus pneumoniae; test: Antibacterial activity against Streptococcus pneumoniae ATCC 49619 assessed as growth inhibition by broth microdilution method
Outline: (§2)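 MIC by broth microdilution following CLSI guidelines; inoculum made by direct colony suspension, 5 × 10^5 CFU/mL after the final dilution. Compounds were added from a 10 mg/mL DMSO stock, tested up to 64 μg/mL, giving 0.64% final DMSO at the top concentration. Growth was read as OD600 in a microtiter plate reader.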

[4] = system: Staphylococcus aureus; test: Antibacterial activity against Staphylococcus aureus ATCC 29213 assessed as growth inhibition by broth microdilution method; outline: as §2
[5] = system: Escherichia coli; test: Antibacterial activity against Escherichia coli ATCC 25922 assessed as growth inhibition by broth microdilution method; outline: as §2
[6] = system: Bacillus subtilis; test: Antibacterial activity against Bacillus subtilis 168 trpC2 assessed as growth inhibition by broth microdilution method; settings: subsp. subtilis str. 168; outline: as §2
[7] = system: Staphylococcus aureus; test: Antibacterial activity against multidrug and methicillin-resistant Staphylococcus aureus 25697 assessed as growth inhibition by broth microdilution method; outline: as §1

C=C1NC(=O)C(C)C(CCC(C)C(=O)/C=C/C(C)=C/CCC(C)CCCCCC)OC(=O)C(CCC(N)=O)NC(=O)C(C)CNC1=O (stereo not drawn)
MIC [1]: > 64 µg/mL
MIC [2]: > 64 µg/mL
MIC [3]: > 64 µg/mL
MIC [4]: > 64 µg/mL
MIC [5]: > 64 µg/mL
MIC [6]: > 64 µg/mL
MIC [7]: > 64 µg/mL

CC(=O)C[C@@H](O)Cc1cc2cc(O)cc(O)c2c(=O)o1
MIC [1]: > 64 µg/mL
MIC [2]: > 64 µg/mL
MIC [3]: > 64 µg/mL
MIC [4]: > 64 µg/mL
MIC [5]: > 64 µg/mL
MIC [6]: > 64 µg/mL
MIC [7]: > 64 µg/mL

C[C@@H](O)C[C@@H](O)Cc1cc2cc(O)cc(O)c2c(=O)o1
MIC [1]: > 64 µg/mL
MIC [2]: > 64 µg/mL
MIC [3]: > 64 µg/mL
MIC [4]: > 64 µg/mL
MIC [5]: > 64 µg/mL
MIC [6]: > 64 µg/mL
MIC [7]: > 64 µg/mL

Cc1cc(=O)cc(Cc2cc(O)cc(O)c2)o1
MIC [1]: > 64 µg/mL
MIC [2]: > 64 µg/mL
MIC [3]: > 64 µg/mL
MIC [4]: > 64 µg/mL
MIC [5]: > 64 µg/mL
MIC [6]: > 64 µg/mL
MIC [7]: > 64 µg/mL

COC(=O)c1oc(=O)c2c(O)c3c(=O)cc(C)oc3cc2c1O
MIC [1]: 8 µg/mL
MIC [2]: > 64 µg/mL
MIC [3]: 4 µg/mL
MIC [4]: 2 µg/mL
MIC [5]: > 64 µg/mL
MIC [6]: 8 µg/mL
MIC [7]: 2 µg/mL

O=C(O)CNc1ccccc1C(=O)O
MIC [1]: > 64 µg/mL
MIC [2]: > 64 µg/mL
MIC [3]: > 64 µg/mL
MIC [4]: > 64 µg/mL
MIC [5]: > 64 µg/mL
MIC [6]: > 64 µg/mL
MIC [7]: > 64 µg/mL

O=C(O)c1cn(C2CC2)c2cc(N3CCNCC3)c(F)cc2c1=O [CIPROFLOXACIN]
MIC [1]: 16 µg/mL
MIC [2]: 16 µg/mL
MIC [3]: 0.25 µg/mL
MIC [4]: 0.0625 µg/mL
MIC [6]: 0.16 µg/mL
MIC [7]: 8 µg/mL

CC[C@H](C)[C@H]1C(=O)O[C@H](C(C)C)C(=O)N(C)[C@@H](C(C)C)C(=O)O[C@H](C(C)C)C(=O)N(C)[C@@H](C(C)C)C(=O)O[C@H](C(C)C)C(=O)N1C [ENNIATIN B1]
MIC [1]: 8 µg/mL
MIC [2]: > 64 µg/mL
MIC [3]: 4 µg/mL
MIC [4]: 8 µg/mL
MIC [5]: > 64 µg/mL
MIC [6]: 16 µg/mL
MIC [7]: 8 µg/mL

CC(C)[C@H]1C(=O)O[C@H](C(C)C)C(=O)N(C)[C@@H](C(C)C)C(=O)O[C@H](C(C)C)C(=O)N(C)[C@@H](C(C)C)C(=O)O[C@H](C(C)C)C(=O)N1C [ENNIATIN B]
MIC [1]: > 64 µg/mL
MIC [2]: > 64 µg/mL
MIC [3]: 16 µg/mL
MIC [4]: > 64 µg/mL
MIC [5]: > 64 µg/mL
MIC [6]: > 64 µg/mL
MIC [7]: > 64 µg/mL

CN(C)[C@@H]1C(O)=C(C(N)=O)C(=O)[C@@]2(O)C(O)=C3C(=O)c4c(O)cccc4[C@@](C)(O)[C@H]3C[C@@H]12 [TETRACYCLINE]
MIC [1]: 64 µg/mL
MIC [2]: 32 µg/mL
MIC [3]: 0.0625 µg/mL
MIC [4]: 0.25 µg/mL
MIC [5]: 0.5 µg/mL
MIC [6]: 4 µg/mL
MIC [7]: 32 µg/mL

CN[C@H](CC(C)C)C(=O)N[C@H]1C(=O)N[C@@H](CC(N)=O)C(=O)N[C@H]2C(=O)N[C@H]3C(=O)N[C@H](C(=O)N[C@H](C(=O)O)c4cc(O)cc(O)c4-c4cc3ccc4O)[C@H](O)c3ccc(c(Cl)c3)Oc3cc2cc(c3O[C@@H]2O[C@H](CO)[C@@H](O)[C@H](O)[C@H]2O[C@H]2C[C@](C)(N)[C@H](O)[C@H](C)O2)Oc2ccc(cc2Cl)[C@H]1O [VANCOMYCIN]
MIC [2]: > 64 µg/mL
MIC [3]: 0.125 µg/mL
MIC [5]: > 64 µg/mL
MIC [6]: 0.125 µg/mL
